The nature of data set [1]: folding enthalpy; higher = less favourable; fluorescence melt of hairpins on a sequencing array, two-state fit. The conditions noted are these: sodium 0.088 M. The method in brief:
(§1)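 Two-state fits, bootstrapped, provided melting temperature and folding enthalpy from Cy3 fluorescence normalised to pre-quench Cy3 and to control constructs. Library hairpins with annealed Cy3 and quencher oligos were imaged on a sequenced MiSeq flow cell in 50 mM Na-HEPES pH 8.0, 25 mM NaCl, at 2.5 °C intervals up to 60 °C. Four replicates were combined with inverse-variance weighting. A 9.35 °C upward shift was applied to fitted temperatures to match UV melts.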

Data set [2] is described as follows: melting temperature; fluorescence melt of hairpins on a sequencing array, two-state fit, raised by 9.35 °C to match UV melts. Particulars: sodium 0.088 M. An outline of the steps: as §1

In the array DNA melting data of Ke et al. (doi:10.1101/2024.01.08.574731) one finds folding enthalpy and Tm data, which are given here for 37 sequences.

Turning to GTTATCGGAAACGGTAAC ((((.((....)).)))), the folding enthalpy in data set [1] is -26.8 kcal/mol. Also, the Tm in data set [2] was 44.9 °C.
Take GCTTGGTCGAAAGACAGC (((..(((....)))))): the folding enthalpy in data set [1] was -14.8 kcal/mol. Also, the Tm in data set [2] is 43.2 °C.
The corresponding values for GTGGGTGGAAACGCTCAC (((.(.(....).).))) are -33 kcal/mol and 40.6 °C.
With GTCATCGAAAGATCAGAC ((((((....)))..))), the folding enthalpy in data set [1] was -16.7 kcal/mol. Moreover, in data set [2], the Tm amounted to 26.5 °C.
In the case of GATCCACCAATGGATC ((((((....)))))), in data set [1], the folding enthalpy is -36.4 kcal/mol. The Tm in data set [2] amounted to 48.5 °C.
Consider GCGAAAGGAAACTTTCAC (.(((((....))))).), for which, in data set [1], the folding enthalpy is -19.1 kcal/mol. Further, in data set [2], the Tm is 32.6 °C.
For the sequence GATCAATGGTTTGATC ((((((....)))))), the folding enthalpy in data set [1] was -31.9 kcal/mol. The Tm in data set [2] turned out to be 44.7 °C.
The corresponding values for GGAATCCGAAAGGAGTCC (((.(((....))).))) are -42.5 kcal/mol and 55.8 °C.
For GTCGTGGGAAACTGCGAC ((((..(....)..)))) the same measures were -18.5 kcal/mol and 46.9 °C.
The corresponding values for GCGGACGAAAGTCGTCGC ((((((....)))..))) are -22.8 kcal/mol and 52.6 °C.
Consider GATCATACAAATGATC ((((((....)))))), for which the folding enthalpy in data set [1] is -33.6 kcal/mol. Also, the Tm in data set [2] is 44.6 °C.
For GTATTCGCGAAAGCGTAC (((..(((....)))))), in data set [1], the folding enthalpy is -8 kcal/mol. The Tm in data set [2] was 23.4 °C.
For GCATAACGAAAGTTCTGC (((.(((....))).))) the same measures were -35.4 kcal/mol and 45.6 °C.
The corresponding values for GTGCCTCGAAAGAGCAC (((.(((....)))))) are -28.5 kcal/mol and 53.5 °C.
For GATCTGAGGACAGATC ((((((....)))))) the same measures were -26.1 kcal/mol and 46.3 °C.
As for GTAAGCGAAAGCTTATAC ((((((....)))..))), the folding enthalpy in data set [1] is -12.2 kcal/mol. For the same sequence, the Tm in data set [2] amounted to 39.1 °C.
As to GGGCGGGGAAACCCGCTC (.(((((....))))).), the folding enthalpy in data set [1] was -15.2 kcal/mol. Besides, in data set [2], the Tm came to 64.7 °C.
On to GCTATTCGAAAGAAAGC (((.(((....)))))), for which the folding enthalpy in data set [1] is -20.1 kcal/mol. The Tm in data set [2] came to 32.1 °C.
As to GCCACGCGAAAGCGTTGC ((.((((....)))).)), the folding enthalpy in data set [1] is -20.2 kcal/mol. The Tm in data set [2] stood at 57.6 °C.
For GATCCAAGCTTGGATC ((((((....)))))) the same measures were -54.6 kcal/mol and 54.8 °C.
On to GGTTTGGGAAACCAAATC (.(((((....))))).), for which, in data set [1], the folding enthalpy is -31.1 kcal/mol. Besides, the Tm in data set [2] is 44.5 °C.
As for GCGTTCTAACGC ((((....)))), the folding enthalpy in data set [1] is -25.8 kcal/mol. The Tm in data set [2] came out at 58.5 °C.
The corresponding values for GATCTAGGATTAGATC ((((((....)))))) are -29.1 kcal/mol and 44.8 °C.
On to GTTTTCTCGAAAGAGAAC (((..(((....)))))), for which the folding enthalpy in data set [1] was -15.3 kcal/mol. Also, the Tm in data set [2] was 34.7 °C.
The corresponding values for GGCCAAGGAAACTCGGCC ((((.((....)).)))) are -34 kcal/mol and 50.7 °C.
Consider GATCGGCACACCGATC ((((((....)))))), for which, in data set [1], the folding enthalpy is -39.6 kcal/mol. For the same sequence, in data set [2], the Tm was 59 °C.
For GTATTAGGAAACCAATAC (((((.(....).))))) the same measures were -14.2 kcal/mol and 25.9 °C.
On to GACGAGGGAAACCTCATC ((.((((....)))).)), for which the folding enthalpy in data set [1] is -20.3 kcal/mol. Also, the Tm in data set [2] turned out to be 31.2 °C.
TGCTTGAAAAAGCA (((((....))))): the folding enthalpy in data set [1] is -8.9 kcal/mol. Also, the Tm in data set [2] worked out at 47.9 °C.
In the case of GTCGCCGAAAGGCATGAC ((((((....)))..))), the folding enthalpy in data set [1] is -13.2 kcal/mol. Moreover, the Tm in data set [2] was 40.7 °C.
For the sequence GGTTGTGGAAACATAACC ((((.((....)).)))), the folding enthalpy in data set [1] is -37 kcal/mol. The Tm in data set [2] was found to be 45.9 °C.
For CGTTTACGGAAACGTACG (((..(((....)))))) the same measures were -19.2 kcal/mol and 40.1 °C.
The corresponding values for GCAATGCGAAAGCGTGGC ((.(.((....)).).)) are -33.7 kcal/mol and 56.6 °C.
In the case of GCGTGCGGAAACGTACGC ((((.((....)).)))), the folding enthalpy in data set [1] is -31.7 kcal/mol. For the same sequence, the Tm in data set [2] was 66.3 °C.
As to GCTGATCGAAAGATTAGC (((.(((....))).))), in data set [1], the folding enthalpy is -47.2 kcal/mol. In data set [2], the Tm is 51.9 °C.
For GATCACTCGCGTGATC ((((((....)))))) the same measures were -44.5 kcal/mol and 57.1 °C.
For GCAGTCGAAAGACCTGC ((((((....))).))) the same measures were -29.9 kcal/mol and 51.2 °C.
